Here are results for 27 molecules from ChEMBL document CHEMBL4699542, “Design and synthesis of novel methoxypyridine-derived gamma-secretase modulators” (Bioorg Med Chem, 2020).

Series [1] can be described thus: Kinetic aqueous solubility of the compound in pH 7.4 PBS buffer by UV/Visible absorbance analysis. The note with it: read-out: Kinetic_solubility. The format is physicochemical. The procedure, abridged:
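Kinetic solubility determined in PBS at pH 7.4 by UV/Vis absorbance, reported in μM.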

Another series addresses Gamma-secretase. Put plainly: Modulation of gamma secretase in human SH-SY5Y cells overexpressing wild type APP751 assessed as inhibition of amyloid beta (35 to 42 residues) formation incubated for overnight by ELISA. The format is cell-based. The method, boiled down:
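SHSY5Y-APP751 cells plated at 75K/well and incubated overnight at 37 °C, then treated 24 h over 10 concentrations ([…]–10 μM, 1:3.16 steps, in duplicate). Medium Aβ42 measured by sandwich ELISA (Aβ35–42 capture, AP-conjugated Aβ1–12 detection, CDP-Star luminescence) against an Aβ42 standard curve.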
A general note: In an ELISA, binding on a coated surface is turned into a signal by an enzyme label.

Series [2] in a line: Metabolic stability in human liver microsomes assessed as parent compound remaining at 1 uM incubated for 30 mins. It counts as ADME, Microsome. The method, boiled down:
(§1)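 Test compound at 1 μM incubated 30 min with human, rat or mouse liver microsomes (1 mg/mL); parent remaining expressed as %.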
In general terms: Liver microsomes are vesicles of endoplasmic reticulum, rich in cytochrome P450 enzymes.

The nature of series [3]: Metabolic stability in rat liver microsomes assessed as parent compound remaining at 1 uM incubated for 30 mins. It counts as ADME, Microsome. To be noted: 0.5 h. The procedure, abridged: as §1
The nature of series [4]: Metabolic stability in mouse liver microsomes assessed as parent compound remaining at 1 uM incubated for 30 mins. It counts as ADME, Microsome. The note with it: 0.5 h. The procedure, abridged: as §1

A word on the IC50: it is the concentration that gives 50% inhibition. What is called fraction remaining is what is left of the initial amount, in per cent.

In brackets after ≈: the same amount, converted by molar mass. Some results are limits rather than exact numbers.

For the molecule `CCCn1nc2c(c1Nc1nc(-c3ccc(-n4cnc(C)c4)c(OC)n3)cs1)CCCC2`, the solubility kinetic in series [1] was less than 1.6 µM. The IC50 on Gamma-secretase was found to be 48 nM.
As for `Cc1cn(-c2ccc(-c3csc(Nc4c5c(nn4C)CCCC5)n3)cn2)cn1`, on Gamma-secretase, the IC50 was greater than 1000 nM.
On to `CCn1nc2c(c1Nc1nc(-c3cnc(-n4cnc(C)c4)c(OC)n3)cs1)CCCC2`, for which, in series [1], the solubility kinetic is less than 1.6 µM. The IC50 at Gamma-secretase came to 89 nM.
Taken in the same sequence, the figures for `CCn1nc2c(c1Nc1nc(-c3ccc(-n4cnc(C)c4)c(OC)c3)cs1)CCCC2` were 4.6 µM (≈ 2 µg/mL) and 171 nM.
The corresponding values for `COc1nc(-c2csc(Nc3cc(C(C)(C)C)nn3C(C)(C)C)n2)ccc1-n1cnc(C)c1` are less than 1.6 µM and 40 nM.
The corresponding values for `COc1nc(-c2csc(Nc3c4c(nn3C3CCOCC3)CCCC4)n2)ccc1-n1cnc(C)c1` are 4.7 µM (≈ 2.31 µg/mL) and 102 nM.
`COc1nc(-c2csc(Nc3cc(C(C)(C)C)nn3C)n2)ccc1-n1cnc(C)c1`: the half-inhibitory concentration (IC50) at Gamma-secretase is 136 nM.
The same measure, in the same setting: the result for `Cc1cn(-c2ccc(-c3csc(Nc4cc(C(C)(C)C)nn4C)n3)cc2)cn1` reads 275 nM.
Consider `CCCn1nc(C(C)(C)C)cc1Nc1nc(-c2ccc(-n3cnc(C)c3)c(OC)n2)cs1`, for which the solubility kinetic in series [1] stood at 2.1 µM (≈ 0.948 µg/mL). Further, the half-maximal inhibitory concentration (IC50) on Gamma-secretase was found to be 100 nM.
Taken in the same sequence, the figures for `COc1nc(-c2csc(Nc3cc(C(F)(F)F)nn3C(C)(C)C)n2)ccc1-n1cnc(C)c1` were less than 1.6 µM and 126 nM.
Turning to `COc1nc(-c2csc(Nc3c4c(nn3C3CCN(C)CC3)CCCC4)n2)ccc1-n1cnc(C)c1`, the solubility kinetic in series [1] was 92 µM (≈ 46.4 µg/mL). For the same molecule, the IC50 on Gamma-secretase was greater than 1000 nM.
The corresponding values for `COc1nc(-c2csc(Nc3c4c(nn3C3CCCC3)CCCC4)n2)ccc1-n1cnc(C)c1` are 1.8 µM (≈ 0.856 µg/mL) and 83 nM.
In the case of `CCn1nc2c(c1Nc1nc(-c3ccc(-n4cnc(C)c4)nc3)cs1)CCCC2`, on Gamma-secretase, the IC50 is greater than 1000 nM.
For `CCn1nc2c(c1N(C)c1nc(-c3ccc(-n4cnc(C)c4)c(OC)n3)cs1)CCCC2`, the solubility kinetic in series [1] was found to be 3.4 µM (≈ 1.53 µg/mL). Also, the IC50 on Gamma-secretase is 636 nM.
For `CCn1nc2c(c1Nc1nc(-c3ccc(-n4cnc(C)c4)cc3)cs1)CCCC2`, the concentration for half-maximal inhibition (IC50) on Gamma-secretase turned out to be 660 nM.
The same measure, in the same setting: to `CCn1nc2c(c1Nc1nc(-c3ccc(-n4cnc(C)c4)c(O)n3)cs1)CCCC2` belongs 468 nM.
Consider `Cc1cn(-c2ccc(-c3csc(Nc4c5c(nn4C)CCCC5)n3)cc2)cn1`, for which the IC50 on Gamma-secretase came out at 453 nM. Also, the fraction remaining at 0.5 h, 1 µM in series [2] (liver microsomes) is 55%. The Stabilty is recorded as 56% in series [3] and 84% in series [4].
As to `COc1cc(-c2csc(Nc3cc(C(C)(C)C)nn3C)n2)ccc1-n1cnc(C)c1`, the IC50 on Gamma-secretase amounted to 253 nM. Moreover, the Stabilty in series [2] (microsomes, 0.5 h, 1 µM) is given as 60%; in series [3], 76%; in series [4] it was 92%.
Take `COc1cc(-c2csc(Nc3c4c(nn3C)CCCC4)n2)ccc1-n1cnc(C)c1`: at Gamma-secretase, the IC50 was found to be 148 nM.
Same read-out and setting: the result for `CCn1nc(C(C)(C)C)cc1Nc1nc(-c2ccc(-n3cnc(C)c3)cc2)cs1` reads 339 nM; that for `Cc1cn(-c2ccc(-c3csc(Nc4cc(C(C)(C)C)nn4C)n3)cn2)cn1`, 590 nM.
In the case of `COc1nc(-c2csc(Nc3c4c(nn3C3CCCCC3)CCCC4)n2)ccc1-n1cnc(C)c1`, the solubility kinetic in series [1] is less than 1.6 µM. At Gamma-secretase, the IC50 was 63 nM.
`COc1nc(-c2csc(Nc3c4c(nn3CCN3CCCCC3)CCCC4)n2)ccc1-n1cnc(C)c1`: in series [1], the solubility kinetic came out at 46 µM (≈ 23.9 µg/mL). For the same molecule, the IC50 on Gamma-secretase was determined as 208 nM.
Regarding `CCn1nccc1Nc1nc(-c2ccc(-n3cnc(C)c3)c(OC)n2)cs1`, the 50% inhibitory concentration (IC50) at Gamma-secretase is greater than 1000 nM.
In the case of `CCn1nc(C(C)(C)C)cc1Nc1nc(-c2ccc(-n3cnc(C)c3)c(OC)c2)cs1`, on Gamma-secretase, the IC50 was found to be 96 nM.
Same read-out and setting: the result for `CCn1nc(C(C)C)cc1Nc1nc(-c2ccc(-n3cnc(C)c3)c(OC)n2)cs1` reads 184 nM.
Consider `COc1nc(-c2csc(Nc3cc(C(F)(F)F)nn3CC(F)(F)F)n2)ccc1-n1cnc(C)c1`, for which the solubility kinetic in series [1] turned out to be 2 µM (≈ 1.01 µg/mL). Besides, the half-inhibitory concentration (IC50) on Gamma-secretase was 199 nM.
